CHOP inhibitor: inhibitors of CHOP promoter induction, primary screen, cell-based, unfolded protein response, luciferase reporter; CHO-K1 CHOP-promoter luciferase, tunicamycin-induced, 15-18 h; inhibition, % at 10 µM; hit rate 3.8% among 220,000;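 active = compounds that reduced the stress-induced luciferase reporter signal by more than about 70% of percent inhibition, limit read from the data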
UCH37 DUB inh: inhibitors of human UCH37 deubiquitinase, primary screen, biochemical, Ub-AMC cleavage, fluorescence | purified proteasome/UCH37 | hit rate 0.33% among 330,000 | inhibition, % (test concentration not listed);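 active = mean inhibition over replicate wells above about 20%, limit read from the data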
Target sequence (Q9Y5K5 whole entry, looked up): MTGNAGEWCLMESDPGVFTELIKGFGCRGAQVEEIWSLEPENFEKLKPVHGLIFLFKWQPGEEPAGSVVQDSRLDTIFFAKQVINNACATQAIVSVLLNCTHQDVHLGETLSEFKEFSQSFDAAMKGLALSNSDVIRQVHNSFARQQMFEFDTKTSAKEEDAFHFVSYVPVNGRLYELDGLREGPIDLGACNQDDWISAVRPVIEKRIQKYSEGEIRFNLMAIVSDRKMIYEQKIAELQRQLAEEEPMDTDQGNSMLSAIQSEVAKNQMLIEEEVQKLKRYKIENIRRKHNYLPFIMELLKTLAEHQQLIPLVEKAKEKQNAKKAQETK
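Reagent: Ub-AMC substrate; assay system: Proteasome-associated human UCH37 deubiquitinase; controls: no-proteasome and no-compound wells; read-out: % inhibition of Ub-AMC cleavage fluorescence; timing: 30 min preincubation with enzyme, 25 min cleavage at room temperature; signal: AMC fluorescence from Ub-AMC cleavage, excitation 355 nm, emission 460 nm; buffer or medium: Tris-HCl pH 7.4 plus ovalbumin, ATP-MgCl2, DTT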
CHOP UPR activ: activators of apoptotic CHOP UPR arm, primary screen, cell-based, CHO-CHOP luciferase reporter, luminescence, uHTS. UPR activation; percent of tunicamycin response over DMSO baseline. activation, % at 10 µM. hit rate 0.34% among 330,000;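 active = at 10 µM dose, activation of 40% or more, normalized to positive control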
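Test system: CHO-CHOP cells, stable luciferase reporter of PERK-eIF2a-CHOP signalling | Quantity: 500 CHO-CHOP cells per well | Buffer or medium: F12 plus 10% serum | Compound dosing: 10 µM single point, 0.5% DMSO | Schedule: 6 h compound treatment, 37 °C | Signal: Luciferase luminescence | Control set: Tunicamycin high control, DMSO low control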
UPR XBP1 act: activators of adaptive XBP1 UPR arm, primary screen, cell-based, CHO-XBP1 luciferase reporter, luminescence, uHTS; IRE1-XBP1 UPR activation; percent of tunicamycin response, DMSO as zero; activation, % at 20 µM; hit rate 0.33% among 330,000;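 active = versus positive control, 20 µM dose yields 30% or more activation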
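Material: CHO-XBP1 cells stably carrying IRE1-XBP1-driven luciferase reporter / Amount: 1000 cells per well / Compound: 20 µM, 1% DMSO / Times: 6 h treatment, 37 °C / Detection: luciferase luminescence / Measure: % activation of reporter signal versus tunicamycin and DMSO controls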
Fh CTSL1 inh: Fasciola hepatica cathepsin L1 inhibitors, primary screen, counter-screen for PFM18AAP inhibitor project, biochemical, QFRET, fluorogenic peptide substrate. inhibition, % at 5.96 µM. recombinant F. hepatica cathepsin L1, Z-Leu-Arg-MCA fluorescence. hit rate 0.49% among 300,000;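 active = inhibition above the mean of all tested compounds plus 3 SD, set per screening campaign, cut at about 17% in these data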
Hits are given with their value; n = inactive; x = no result given. Only a selection was taken, and hits are over-represented in it overall.

SMILES	CHOP inhibitor	UCH37 DUB inh	CHOP UPR activ	UPR XBP1 act	Fh CTSL1 inh
Cc1nnc(C)n1N=Cc1cccnc1	x	n	x	x	x
O=[N+]([O-])c1cccnc1N1CCC(c2cc(-c3ccc(Cl)cc3Cl)n[nH]2)CC1	92	n	n	n	n
CC(=O)CSc1nc(C(F)(F)F)cc(=O)n1-c1ccccc1	n	n	n	n	n
COc1ccc(CN(CCN(C)C)c2ccccn2)cc1	n	n	n	n	n
O=C1c2cccc3cccc(c23)C(=O)N1OS(=O)(=O)c1ccc(Cl)cc1	n	n	n	n	n
Cc1ccc(C)c(SCC(=O)OC/C(O)=C(\C#N)c2nc3ccccc3[nH]2)c1	95.0	n	x	x	x
Cc1cccc(-n2c(=O)[nH]c3c(C(N)=O)nc(C(C)C)nc32)c1	n	n	n	n	17
COc1cc(/C=C(\C#N)c2nc3ccc(C)cc3[nH]2)c([N+](=O)[O-])cc1OC	n	n	n	n	n
NC(=S)N/N=C/c1c[nH]c2ccccc12	n	x	n	n	102
COc1nc(Nc2nc3ccccc3c(=O)[nH]2)nc2ccc(C)cc12	88.4	n	n	n	n
Cn1c(=O)cc(Nc2ccccc2)[nH]c1=O	x	n	n	n	n
CCN(C=Nc1sc2c(c1C#N)CCCCC2)CC	x	n	x	x	x
Oc1ccccc1C=Nc1c(-c2ccco2)nc2ccccn12	x	n	x	x	x
O=[N+]([O-])c1ccccc1NCCNc1ncc(C(F)(F)F)cc1Cl	n	n	n	n	n
Cc1ccc(SCC(=O)OCC(=O)NCCCc2ccccc2)cc1	x	n	n	n	n
O=[N+]([O-])c1cc(Cl)cc(/C=N\Nc2ccccn2)c1O	93	x	n	n	n
Cc1cc(C)nc(N2CCC(C(=O)NC3CCCc4ccccc43)CC2)n1 (stereo not drawn)	73.4	n	n	n	n
Cc1ccc(S(=O)(=O)NC(C)C(c2cccs2)N2CCN(C)CC2)cc1 (stereo not drawn)	n	n	n	n	n
Cc1ccc(CC(=O)Nc2ccccc2-c2ccccc2)cc1C	89	n	n	n	n
Oc1ccc(/C=N/Nc2ccnc3cc(Cl)ccc23)c(O)c1	90	x	n	n	n
Cc1c(C(=O)NN=Cc2cccnc2)sc(N)c1C#N	x	n	x	x	x
CSc1ccccc1NC(=O)CN(C)Cc1ccc(Br)cc1	80	n	n	n	n
COC(=O)c1c(-c2cccc3ccccc23)csc1NC(=O)Cc1ccc(OC)c(OC)c1	73.4	n	n	n	n
CCc1ccc(Nc2nc(N)nc(CSc3nc4ccccc4s3)n2)cc1	73	n	n	n	n
CCCC(=O)Nc1ccc(C(=O)NN=Cc2cccnc2)cc1	x	n	x	x	x
SMILES	CHOP inhibitor	UCH37 DUB inh	CHOP UPR activ	UPR XBP1 act	Fh CTSL1 inh
COc1ccc(Cl)cc1S(=O)(=O)N1CCN(Cc2ccc3c(c2)OCO3)CC1	73.5	n	n	n	n
CCc1ccc(N2C(=O)c3sc4nnc(-c5ccccc5)c(=O)n4c3C2=O)cc1	71	n	n	n	n
O=C(Nc1ccc(S(=O)(=O)Nc2ccccc2)cc1)C1COc2ccccc2O1 (stereo not drawn)	84.7	n	n	n	n
C=CCn1c(SCCCc2ccccc2)nc2c1c(=O)[nH]c(=O)n2C	77.0	n	n	n	n
COc1cc(C=NN2CCN(c3ccccc3)CC2)cc(OC)c1OC(C)=O	x	n	x	x	x
O=C(NCCNC(=O)c1cccs1)c1ccco1	n	n	n	n	19
O=C(NN=Cc1cccc(C(F)(F)F)c1)c1cc2c(s1)-c1ccccc1CC2	x	n	x	x	x
CC(=NNC(=O)c1nnn(-c2nonc2N)c1CN1CCCCC1)c1ccccc1O	x	n	x	x	x
CC(=NNC(=O)c1cnccn1)c1ccc([N+](=O)[O-])cc1	x	n	x	x	x
O=C(O)CCC(=NNC(=O)CNC(=O)C(c1ccccc1)c1ccccc1)c1ccccc1	x	n	x	x	x
O=C(Nc1sc2c(c1C(=O)N1CCOCC1)CCCCC2)c1cccnc1	n	n	n	n	18.9
O=C(Nc1ccc(Cl)cc1)Nc1nc(-c2sccc2Br)cs1	n	n	n	n	n
CCCN(CCC)C1Sc2ccc(C(=O)OC)cc2NC1=O (stereo not drawn)	82	n	n	n	n
CC(=O)C1=C(C)NC(SCSc2ccccc2)=C(C#N)C1c1cccnc1 (stereo not drawn)	n	n	n	n	n
Clc1cccc(Nc2ncnc3c2cnn3-c2ccccc2)c1	99	n	n	n	n
CCc1ccccc1N(CC)C(=O)CCc1nc(-c2ccc(C)cc2)no1	n	n	n	n	n
CS(=O)c1ccccc1-c1nc(-c2cc(C(F)(F)F)cc(C(F)(F)F)c2)no1 (stereo not drawn)	82	x	n	n	n
CC(C)Cc1nnc(NC(=O)CCC(=O)Nc2ccccc2)s1	x	n	n	n	n
O=C(NN=Cc1cc([N+](=O)[O-])cc([N+](=O)[O-])c1O)C(O)(c1ccccc1)c1ccccc1	x	n	x	x	x
CC1(OC(=O)C2CCCC2)C(=O)C=C2C=C(c3ccsc3)N(CCCCO)C=C2C1=O (stereo not drawn)	n	n	n	n	n
CC(=NNC(=O)C(C)n1nc(C)c([N+](=O)[O-])c1C)c1ccccc1O (stereo not drawn)	x	n	x	x	x
C=C(C)C1CCC2(C(=O)O)CCC3(C)C(CCC4C5(C)C(C=O)C(O)C(C)(C)C5CCC43C)C12 (stereo not drawn)	85	n	n	n	n
Cc1ccc(C(=O)NC2CCCc3ccccc32)o1 (stereo not drawn)	n	n	n	n	76
CC(=O)N1CCC2(CC1)CC(=NNC(=S)Nc1ccc(C)cc1)c1cc(O)ccc1O2	x	n	x	x	x
CC(C)(C)C(=O)Nc1ccc(C(=O)NN=CC2CC3C=CC2C3)cc1 (stereo not drawn)	x	n	x	x	x
SMILES	CHOP inhibitor	UCH37 DUB inh	CHOP UPR activ	UPR XBP1 act	Fh CTSL1 inh
CN(C)C/C=C/C(O)(c1ccccc1)c1ccccc1	n	n	n	n	n
O=C(COc1ccc(Cl)cc1)Nc1ccc(C(=O)NCc2cccnc2)cc1	n	n	n	n	n
O=C(Cc1cccs1)Nc1nnc(SCc2ccc(Br)cc2)s1	76	n	n	n	n
CCC(CC)NC(=O)CON=C1c2ccccc2-c2ccccc21	72	x	n	n	n
Oc1oc(-c2ccco2)nc1C=Nc1cccc(Cl)c1	n	n	n	n	37
Oc1ccc(N=Nc2nc(-c3ccccc3)c(-c3ccccc3)[nH]2)cc1	92.5	n	n	n	n
Cc1cccc(-c2noc(CN(C(=O)c3ccc(Br)o3)C(C)C)n2)c1	88	n	n	n	n
CCCc1cc(C(=O)Nc2ccc(C(C)=O)cc2)no1	n	n	n	n	17
COC(=O)c1cn(CCOc2ccccc2OC)c2ccccc12	n	22	n	n	n
O=S(=O)(c1ccc(-c2csc(Nc3ccc(Br)cc3)n2)cc1)N1CCCC1	n	n	n	n	n
CCOc1cc(NC(=O)C2CCCCC2)c(OCC)cc1NC(=O)c1ccco1	84	n	n	n	n
